According to ChEMBL document CHEMBL3124859, “Novel Peptidomimetic Hepatitis C Virus NS3/4A Protease Inhibitors Spanning the P2-P1' Region” (ACS Med Chem Lett, 2014):
Converted amounts (≈) assume the structure as drawn.

Tests used:
[1] = Cytotoxicity against human HuH7 cells; type: cell-based, Huh-7
Hepatitis C virus = assay: Antiviral activity against Hepatitis C virus genotype 1b infected in human HuH7 cells by subgenomic replicon-based luciferase assay; type: functional, organism-based, Hepacivirus hominis; details: Huh-7
In short: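 Huh-7 replicon cell line carrying a subgenomic HCV genotype 1b RNA replicon with a firefly luciferase reporter; replicon inhibition read by luciferase signal and reported as EC50.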

[2] = Half life in human liver microsomes at 1 uM after 5 mins by LC/MS/MS analysis
[3] = Apparent permeability from apical to basolateral side of human Caco2 cells at 10 uM; details: Caco-2
[4] = Solubility of the compound in phosphate buffered saline at pH 7.4 after 1 hr by LC-MS/MS analysis
NS3 protease [5] = target: NS3 protease (Hepacivirus C, UniProt C1KIQ2, R155K); assay: Inhibition of Hepatitis C virus genotype 1a full length NS3/2K-NS4A protease R155K mutant using Ac-DED(Edans)EEAbupsi[COO]ASK(Dabcyl)-NH2 as substrate incubated for 10 mins prior to substrate addition by FRET analysis; set-up: species or system Hepatitis C virus subtype 1a
In short: (§1)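 Ki (nM ± SD) determined against each resistant NS3/4A protease variant. A vitality value was calculated for each variant as V = [Ki × (kcat/Km)]variant / [Ki × (kcat/Km)]wild-type, normalising for the effect of the substitution on catalytic efficiency.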

NS3 protease [6] = target: NS3 protease (Hepacivirus C, UniProt C1KIQ2, D168V); assay: Inhibition of Hepatitis C virus genotype 1a full length NS3/2K-NS4A protease D168V mutant using Ac-DED(Edans)EEAbupsi[COO]ASK(Dabcyl)-NH2 as substrate incubated for 10 mins prior to substrate addition by FRET analysis; set-up: species or system Hepatitis C virus subtype 1a; in short: as §1
NS3 protease [7] = target: NS3 protease (Hepacivirus C, UniProt C1KIQ2, A156T); assay: Inhibition of Hepatitis C virus genotype 1a full length NS3/2K-NS4A protease A156T mutant using Ac-DED(Edans)EEAbupsi[COO]ASK(Dabcyl)-NH2 as substrate incubated for 10 mins prior to substrate addition by FRET analysis; set-up: species or system Hepatitis C virus subtype 1a; in short: as §1
[8] = Inhibition of Hepatitis C virus genotype 1a full length NS3/2K-NS4A protease using Ac-DED(Edans)EEAbupsi[COO]ASK(Dabcyl)-NH2 as substrate incubated for 10 mins prior to substrate addition by FRET analysis; set-up: species or system Hepatitis C virus subtype 1a
in vitro = details: human

Chain of NS3 protease (Hepacivirus C, UniProt C1KIQ2, D168V) (C1KIQ2 entry or part of it D168V): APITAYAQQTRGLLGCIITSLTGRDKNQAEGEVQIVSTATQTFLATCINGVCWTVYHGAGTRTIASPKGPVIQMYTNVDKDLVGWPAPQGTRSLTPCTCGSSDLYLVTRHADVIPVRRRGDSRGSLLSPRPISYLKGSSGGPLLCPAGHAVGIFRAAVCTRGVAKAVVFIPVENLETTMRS
Chain of NS3 protease (Hepacivirus C, UniProt C1KIQ2, A156T) (C1KIQ2 entry or part of it A156T): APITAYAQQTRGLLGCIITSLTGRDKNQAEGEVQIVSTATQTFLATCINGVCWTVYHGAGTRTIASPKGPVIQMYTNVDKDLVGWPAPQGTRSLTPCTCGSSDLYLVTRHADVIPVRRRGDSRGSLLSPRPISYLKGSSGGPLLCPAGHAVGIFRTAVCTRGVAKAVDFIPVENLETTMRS
Chain of NS3 protease (Hepacivirus C, UniProt C1KIQ2, R155K) (C1KIQ2 entry or part of it R155K): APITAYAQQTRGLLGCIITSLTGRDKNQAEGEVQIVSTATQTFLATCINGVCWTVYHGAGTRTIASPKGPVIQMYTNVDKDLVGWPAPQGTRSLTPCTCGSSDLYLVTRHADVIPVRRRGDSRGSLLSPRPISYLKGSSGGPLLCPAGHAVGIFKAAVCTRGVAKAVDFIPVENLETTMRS

## C=CCCCS(=O)(=O)NC(=O)c1ccccc1NC(=O)C(NC(=O)[C@@H](NC(=O)OC(C)(C)C)C(C)(C)C)c1ccc(Oc2cc(OC)nc(-c3ccccc3)n2)c(C=C)c1 (mixture of isomers)
[1]
  CC50: ≥ 50 µM
Hepatitis C virus
  EC50: 12.5 µM

## C=Cc1cc([C@H](NC(=O)[C@@H](NC(=O)OC(C)(C)C)C(C)(C)C)C(=O)Nc2cccc(C(=O)NS(=O)(=O)c3ccc(C(F)(F)F)cc3)c2)ccc1Oc1cc(OC)nc(-c2ccccc2)n1
[2]; liver microsomes
  half-life at 5 min, 1 µM: 17 min
[3]
  Papp A→B at 10 µM: 9.7 ×10⁻⁶ cm/s
[4]
  solubility at 1 h: 43 µM (≈ 39.4 µg/mL)
[1]
  CC50: ≥ 50 µM
Hepatitis C virus
  EC50: > 50 µM
NS3 protease [5]
  Ki: 210 nM
NS3 protease [6]
  Ki: 110 nM
NS3 protease [7]
  Ki: 53 nM
[8]
  Ki: 24 nM
In vitro; liver microsomes
  microsomal CLint at 5 min, 1 µM: 80 µL/min/mg

## C=Cc1cc(C(NC(C)=O)C(=O)Nc2cccc(C(=O)NS(=O)(=O)c3ccc(C(F)(F)F)cc3)c2)ccc1Oc1cc(OC)nc(-c2ccccc2)n1 (configuration not stated)
[8]
  Ki: 700 nM

## C=Cc1cc([C@H](NC(=O)[C@@H](NC(=O)OC(C)(C)C)C(C)(C)C)C(=O)Nc2ccc(C(=O)NS(=O)(=O)c3ccc(C(F)(F)F)cc3)cc2)ccc1Oc1cc(OC)nc(-c2ccccc2)n1
[8]
  Ki: 30 nM

## C=Cc1cc(C(NC(=O)OC2CCCC2)C(=O)Nc2cccc(C(=O)NS(=O)(=O)c3ccc(C(F)(F)F)cc3)c2)ccc1Oc1cc(OC)nc(-c2ccccc2)n1 (configuration not stated)
[8]
  Ki: 72 nM

## C=Cc1cc([C@H](NC(=O)[C@@H](NC(=O)OC(C)(C)C)C(C)(C)C)C(=O)Nc2ccccc2C(=O)NS(=O)(=O)c2ccc(C(F)(F)F)cc2)ccc1Oc1cc(OC)nc(-c2ccccc2)n1
[8]
  Ki: 45 nM

## C=CCCCS(=O)(=O)NC(=O)c1ccc(NC(=O)[C@H](NC(=O)[C@@H](NC(=O)OC(C)(C)C)C(C)(C)C)c2ccc(Oc3cc(OC)nc(-c4ccccc4)n3)c(C=C)c2)cc1
[8]
  Ki: 110 nM

## C=Cc1cc(C(NC(=O)OC(C)(C)C)C(=O)Nc2ccccc2C(=O)NS(=O)(=O)c2ccc(C(F)(F)F)cc2)ccc1Oc1cc(OC)nc(-c2ccccc2)n1 (configuration not stated)
[2]; microsomes
  half-life at 5 min, 1 µM: 88 min
[3]
  Papp A→B at 10 µM: 4 ×10⁻⁶ cm/s
[4]
  solubility at 1 h: 5 µM (≈ 4.02 µg/mL)
[8]
  Ki: 240 nM
In vitro; microsomes
  microsomal CLint at 5 min, 1 µM: 16 µL/min/mg

## CCC[C@H](NC(=O)[C@@H]1[C@H]2CCC[C@H]2CN1C(=O)[C@@H](NC(=O)[C@@H](NC(=O)c1cnccn1)C1CCCCC1)C(C)(C)C)C(=O)C(=O)NC1CC1
[8]
  Ki: 40 nM

## C=CCCCS(=O)(=O)NC(=O)c1ccc(NC(=O)[C@@H](NC(=O)[C@@H](NC(=O)OC(C)(C)C)C(C)(C)C)c2ccc(Oc3cc(OC)nc(-c4ccccc4)n3)c(C=C)c2)cc1
[8]
  Ki: 96 nM

## C=Cc1cc(C(NC(=O)N2CCOCC2)C(=O)Nc2cccc(C(=O)NS(=O)(=O)c3ccc(C(F)(F)F)cc3)c2)ccc1Oc1cc(OC)nc(-c2ccccc2)n1 (configuration not stated)
[8]
  Ki: 590 nM

## C=CCCCS(=O)(=O)NC(=O)c1cccc(NC(=O)C(NC(=O)OC2CCCC2)c2ccc(Oc3cc(OC)nc(-c4ccccc4)n3)c(C=C)c2)c1 (configuration not stated)
[8]
  Ki: 130 nM

## C=Cc1cc(C(NC(=O)NC(C)(C)C)C(=O)Nc2cccc(C(=O)NS(=O)(=O)c3ccc(C(F)(F)F)cc3)c2)ccc1Oc1cc(OC)nc(-c2ccccc2)n1 (configuration not stated)
[2]; liver microsomes
  half-life at 5 min, 1 µM: 194 min
[8]
  Ki: 140 nM
In vitro; liver microsomes
  microsomal CLint at 5 min, 1 µM: 7 µL/min/mg

## C=CCCCS(=O)(=O)NC(=O)c1ccccc1NC(=O)[C@H](NC(=O)[C@@H](NC(=O)OC(C)(C)C)C(C)(C)C)c1ccc(Oc2cc(OC)nc(-c3ccccc3)n2)c(C=C)c1
[8]
  Ki: 33 nM

## C=CCCCS(=O)(=O)NC(=O)c1ccc(NC(=O)C(NC(=O)OC(C)(C)C)c2ccc(Oc3cc(OC)nc(-c4ccccc4)n3)c(C=C)c2)cc1 (configuration not stated)
[8]
  Ki: 220 nM

## C=CCCCS(=O)(=O)NC(=O)c1cccc(NC(=O)[C@@H](NC(=O)[C@@H](NC(=O)OC(C)(C)C)C(C)(C)C)c2ccc(Oc3cc(OC)nc(-c4ccccc4)n3)c(C=C)c2)c1
[8]
  Ki: 88 nM

## C=Cc1cc(C(N)C(=O)Nc2cccc(C(=O)NS(=O)(=O)c3ccc(C(F)(F)F)cc3)c2)ccc1Oc1cc(OC)nc(-c2ccccc2)n1 (configuration not stated)
[8]
  Ki: 1200 nM

## COc1ccc2c(O[C@@H]3C[C@H]4C(=O)N[C@]5(C(=O)O)C[C@H]5/C=C\CCCCC[C@H](NC(=O)OC5CCCC5)C(=O)N4C3)cc(-c3csc(NC(C)C)n3)nc2c1
[8]
  Ki: 300 nM

## C=Cc1cc(C(NC(=O)c2cccnc2)C(=O)Nc2cccc(C(=O)NS(=O)(=O)c3ccc(C(F)(F)F)cc3)c2)ccc1Oc1cc(OC)nc(-c2ccccc2)n1 (configuration not stated)
[8]
  Ki: 240 nM

## C=CCCCS(=O)(=O)NC(=O)c1cccc(NC(=O)[C@H](NC(=O)[C@@H](NC(=O)OC(C)(C)C)C(C)(C)C)c2ccc(Oc3cc(OC)nc(-c4ccccc4)n3)c(C=C)c2)c1
[8]
  Ki: 100 nM

## C=CCCCS(=O)(=O)NC(=O)c1ccccc1NC(=O)[C@@H](NC(=O)OC(C)(C)C)c1ccc(Oc2cc(OC)nc(-c3ccccc3)n2)c(C=C)c1
[2]; microsomes
  half-life at 5 min, 1 µM: 21 min
[3]
  Papp A→B at 10 µM: 1 ×10⁻⁶ cm/s
[4]
  solubility at 1 h: 101 µM (≈ 73.5 µg/mL)
[8]
  Ki: 190 nM
In vitro; microsomes
  microsomal CLint at 5 min, 1 µM: 66 µL/min/mg

## C=Cc1cc(C(NC(=O)OC2CCCC2)C(=O)Nc2ccc(C(=O)NS(=O)(=O)c3ccc(C(F)(F)F)cc3)cc2)ccc1Oc1cc(OC)nc(-c2ccccc2)n1 (configuration not stated)
[8]
  Ki: 55 nM

## C=Cc1cc(C(NC(=O)OC(C)(C)C)C(=O)Nc2cccc(C(=O)NS(=O)(=O)c3ccc(C(F)(F)F)cc3)c2)ccc1Oc1cc(OC)nc(-c2ccccc2)n1 (configuration not stated)
[2]; liver microsomes
  half-life at 5 min, 1 µM: 117 min
[3]
  Papp A→B at 10 µM: 1 ×10⁻⁶ cm/s
[1]
  CC50: ≥ 50 µM
Hepatitis C virus
  EC50: 27.5 µM
NS3 protease [5]
  Ki: 580 nM
NS3 protease [6]
  Ki: 180 nM
NS3 protease [7]
  Ki: 110 nM
[8]
  Ki: 58 nM
In vitro; liver microsomes
  microsomal CLint at 5 min, 1 µM: 12 µL/min/mg

## C=Cc1cc([C@@H](NC(=O)[C@@H](NC(=O)OC(C)(C)C)C(C)(C)C)C(=O)Nc2ccc(C(=O)NS(=O)(=O)c3ccc(C(F)(F)F)cc3)cc2)ccc1Oc1cc(OC)nc(-c2ccccc2)n1
[8]
  Ki: 30 nM

## C=CCCCS(=O)(=O)NC(=O)c1ccccc1NC(=O)[C@@H](NC(=O)[C@@H](NC(=O)OC(C)(C)C)C(C)(C)C)c1ccc(Oc2cc(OC)nc(-c3ccccc3)n2)c(C=C)c1
[8]
  Ki: 26 nM

## C=CCCCS(=O)(=O)NC(=O)c1cccc(NC(=O)C(NC(=O)OC(C)(C)C)c2ccc(Oc3cc(OC)nc(-c4ccccc4)n3)c(C=C)c2)c1 (configuration not stated)
[8]
  Ki: 210 nM

## C=Cc1cc(C(NC(=O)OC(C)(C)C)C(=O)Nc2ccc(C(=O)NS(=O)(=O)c3ccc(C(F)(F)F)cc3)cc2)ccc1Oc1cc(OC)nc(-c2ccccc2)n1 (configuration not stated)
[2]; liver microsomes
  half-life at 5 min, 1 µM: 55 min
[8]
  Ki: 46 nM
In vitro; liver microsomes
  microsomal CLint at 5 min, 1 µM: 25 µL/min/mg
